Assay results reported in ChEMBL document CHEMBL4004818, “Montagnuphilones A-G, Azaphilones from Montagnulaceae sp. DM0194, a Fungal Endophyte of Submerged Roots of Persicaria amphibia” (J Nat Prod, 2017).

Columns and labels:
[1] = Cytotoxicity against LPS-induced mouse RAW264.7 cells assessed as cell survival up to 100 uM by MTT assay relative to control; type: cell-based; conditions: LPS-induced RAW264.7 cells, read-out: Survival
Method in brief: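 MTT viability assay on LPS-activated RAW264.7 cells, the same cells used for the NO assay; tested at concentrations up to 100 μM; triplicate experiments.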

[2] = tested on: RAW264.7; test: Antiinflammatory activity in mouse RAW264.7 cells assessed as inhibition of LPS-induced nitric oxide production preincubated for 2 hrs followed by LPS stimulation measured after 18 hrs by Griess assay; type: functional, cell-based
Method in brief: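 LPS-activated RAW264.7 macrophages; nitric oxide production measured and IC50 derived; L-NAME as positive control; triplicate experiments.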

Row | Compound | viability [1] [%] | IC50 [2] [µM]
1 | Cc1cc(O)cc(O)c1C(=O)O[C@@H]1CC2=C(CO[C@](O)(CCC(=O)O)C2)C(=O)[C@]1(C)O (relative stereo) | 90 | 
2 | Cc1cc(O)cc(O)c1C(=O)O[C@@]1(C)C(=O)C2=C(C=C(/C=C/CO)OC2)C[C@H]1O | 90 | 9.2
3 | Cc1cc(O)cc(O)c1C(=O)O[C@@H]1CC2=C(COC(/C=C/C(=O)O)=C2)C(=O)[C@]1(C)O (relative stereo) | 90 | 
4 | Cc1cc(O)cc(O)c1C(=O)O[C@@H]1CC2=C(CO[C@@](O)(CCC(=O)O)C2)C(=O)[C@]1(C)O (relative stereo) | 90 | 
5 | Cc1cc(O)cc(O)c1C(=O)O[C@@H]1CC2=C(CO[C@](O)(CCCO)C2)C(=O)[C@]1(C)O (relative stereo) | 90 | 25.5
6 | COC(=O)[C@@H](N)CCCNC(=N)N[N+](=O)[O-] [L-NAME] |  | 30.6
7 | Cc1cc(O)cc(O)c1C(=O)O[C@@H]1CC2=C(COC(CCC(=O)O)=C2)C(=O)[C@]1(C)O (relative stereo) | 90 | 39.6
8 | Cc1cc(O)cc(O)c1C(=O)O[C@@H]1CC2=C(CO[C@@](O)(CCCO)C2)C(=O)[C@]1(C)O (relative stereo) | 90 | 
